Activity calls are given as the source filed them. No cut-off for these calls is given here.
Columns and labels:
[1] = system: Rattus norvegicus; test: Antiinflammatory activity in Sprague-Dawley rat assessed as inhibition of carrageenan-induced foot paw oedema at 200 mg/kg, ip after 1 hr by plethysmometer analysis relative to control; assay type: functional; settings: for inhibition in vivo at 200 mg/kg: route intraperitoneal
How it was run: (§1)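 Male Sprague–Dawley rats (250 g), fasted at least 16 h with water available. Compounds were given i.p. as a 1 mL suspension in 0.5% methyl cellulose; controls received vehicle. Paw volume was read by water-displacement plethysmometer before treatment and 1 and 2 h after. Activity (%) = (1 − D/C) × 100, where D and C are paw-volume changes in treated and control rats; mean ± SEM, n = 4–6.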

[2] = target: T1, Prostaglandin G/H synthase 1 (Ovis aries, UniProt P05979); test: Inhibition of ovine COX1 assessed as PGF2alpha production from PGH2 after 5 mins by enzyme immunoassay
T1 sequence (P05979 whole entry): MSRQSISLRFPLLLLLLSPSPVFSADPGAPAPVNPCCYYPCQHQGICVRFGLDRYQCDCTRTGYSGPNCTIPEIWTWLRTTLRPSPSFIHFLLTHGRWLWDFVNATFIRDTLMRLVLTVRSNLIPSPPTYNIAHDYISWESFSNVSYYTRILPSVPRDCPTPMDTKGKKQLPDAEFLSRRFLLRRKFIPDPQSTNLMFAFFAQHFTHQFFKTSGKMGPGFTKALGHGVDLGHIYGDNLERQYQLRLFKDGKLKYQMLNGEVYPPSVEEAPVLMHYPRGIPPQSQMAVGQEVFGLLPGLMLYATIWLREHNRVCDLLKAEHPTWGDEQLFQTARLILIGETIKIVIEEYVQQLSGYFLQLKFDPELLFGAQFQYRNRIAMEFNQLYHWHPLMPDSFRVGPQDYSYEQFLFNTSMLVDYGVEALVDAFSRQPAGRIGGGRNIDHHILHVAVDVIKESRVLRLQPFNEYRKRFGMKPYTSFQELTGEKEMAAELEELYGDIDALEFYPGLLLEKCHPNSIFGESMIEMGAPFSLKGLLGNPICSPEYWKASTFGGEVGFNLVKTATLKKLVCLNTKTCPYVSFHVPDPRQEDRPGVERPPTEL
How it was run: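 Ovine COX-1 in reaction buffer with 2 mM phenol and heme, preincubated with six test concentrations (1 mL final) for 5 min at 37 °C. Arachidonic acid was then added and the reaction stopped with 1 M HCl after 2 min. Prostanoids were reduced with stannous chloride and quantified by competitive acetylcholinesterase-tracer EIA (Ellman's reagent, 410 nm). IC50 came from concentration–inhibition curves, duplicate determinations.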

[3] = system: Rattus norvegicus; test: Antiinflammatory activity in ip dosed Sprague-Dawley rat assessed as inhibition of carrageenan-induced foot paw oedema after 2 hrs by plethysmometer analysis; assay type: functional
How it was run: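 Rat carrageenan paw oedema: male Sprague–Dawley rats (250 g), fasted ≥16 h, dosed i.p. with a 1 mL suspension in 0.5% methyl cellulose. Paw swelling was measured by plethysmometer water displacement, and percent inhibition was taken against vehicle controls.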

[4] = system: Rattus norvegicus; test: Antiinflammatory activity in Sprague-Dawley rat assessed as inhibition of carrageenan-induced foot paw oedema at 200 mg/kg, ip after 2 hrs by plethysmometer analysis relative to control; assay type: functional; settings: for inhibition in vivo at 200 mg/kg: route intraperitoneal; how it was run: as §1
[5] = system: Rattus norvegicus; test: Antiinflammatory activity in Sprague-Dawley rat assessed as inhibition of carrageenan-induced foot paw oedema at 100 mg/kg, ip after 1 hr by plethysmometer analysis relative to control; assay type: functional; settings: route intraperitoneal; how it was run: as §1
[6] = system: Rattus norvegicus; test: Antiinflammatory activity in Sprague-Dawley rat assessed as inhibition of carrageenan-induced foot paw oedema at 100 mg/kg, ip after 2 hrs by plethysmometer analysis relative to control; assay type: functional; settings: route intraperitoneal; how it was run: as §1
[7] = target: T2, Prostaglandin G/H synthase 1 (Ovis aries) (UniProt P05979); test: Inhibition of ovine COX1 assessed as PGF2alpha production from PGH2 at 100 uM after 5 mins by enzyme immunoassay
T2 sequence (whole entry): T1 sequence (P05979 whole entry)
How it was run: (§2)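 Enzyme (ovine COX-1) with heme in buffer containing 2 mM phenol was preincubated with the test compound for 5 min at 37 °C, then given arachidonic acid for 2 min before quenching with 1 M HCl. Products were reduced with stannous chloride and measured by competitive PG-tracer EIA at 410 nm. Percent inhibition was calculated against control incubations.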

[8] = target: T2, Prostaglandin G/H synthase 1 (Ovis aries); test: Inhibition of ovine COX1 assessed as PGF2alpha production from PGH2 at 0.5 uM after 5 mins by enzyme immunoassay; how it was run: as §2

Row | Compound | inhibition in vivo at 200 mg/kg [1] [%] | IC50 [2] [µM] | ED50 [3] [mg/kg] | inhibition in vivo at 200 mg/kg [4] [%] | inhibition in vivo at 100 mg/kg [5] [%] | inhibition in vivo at 100 mg/kg [6] [%] | inhibition [1] | inhibition [4] | inhibition [7] [%] | inhibition [8] [%]
1 | O=Cc1c(C(F)(F)F)nn(-c2ccccc2)c1-c1ccc(Cl)cc1 | 75 | > 50 | 190 | 59.1 | 24.1 | 40.3 |  |  |  | 
2 | COc1ccc(N/N=C2/C(c3ccc(Cl)cc3)=NN=C2C(F)(F)F)cc1 |  | > 50 |  |  |  |  | inactive | inactive |  | 
3 | FC(F)(F)C1=NN=C(c2ccc(Cl)cc2)/C1=N/Nc1ccc(Cl)cc1 | 8.1 | > 50 |  | 9.1 |  |  |  |  |  | 
4 | O=C(O)Cc1ccccc1Nc1c(Cl)cccc1Cl [DICLOFENAC SODIUM] |  |  |  |  | 88.5 | 89.5 |  |  |  | 
5 | O=C(/C(=N\Nc1ccc(Cl)cc1)C(=O)C(F)(F)F)c1ccc(Cl)cc1 | 26.7 | > 50 |  | 35.2 |  |  |  |  |  | 
6 | COc1ccc(N/N=C(\C(=O)c2ccc(Cl)cc2)C(=O)C(F)(F)F)cc1 | 27.6 | > 50 | 240 | 42.2 | 0 | 3.8 |  |  | 25 | 31
7 | O=C1CCC/C1=C\c1c(C(F)(F)F)nn(-c2ccccc2)c1-c1ccc(Cl)cc1 | 80.7 | > 50 | 118 | 82 | 37 | 67 |  |  |  | 
8 | O=C(/C(=N\Nc1ccc(Br)cc1)C(=O)C(F)(F)F)c1ccc(Cl)cc1 | 35 | > 50 | 280 | 33.8 | 0 | 13.9 |  |  |  | 
9 | O=C(/C=C/c1c(C(F)(F)F)nn(-c2ccccc2)c1-c1ccc(Cl)cc1)c1ccc(Cl)cc1 | 1.5 | > 50 |  | 4.4 |  |  |  |  |  | 
10 | O=C1CCCC/C1=C\c1c(C(F)(F)F)nn(-c2ccccc2)c1-c1ccc(Cl)cc1 | 33.7 | > 50 |  | 23.9 |  |  |  |  |  | 
11 | O=C(/C(=N\Nc1ccccc1Cl)C(=O)C(F)(F)F)c1ccc(Cl)cc1 | 47.1 | > 50 | 260 | 41.7 | 0 | 19.3 |  |  | 25 | 31
12 | O=C(/C(=N\Nc1ccc([N+](=O)[O-])cc1)C(=O)C(F)(F)F)c1ccc(Cl)cc1 | 35.8 | > 50 | 170 | 57.3 | 0 | 17.9 |  |  | 25 | 31
13 | O=C(/C=C/c1c(C(F)(F)F)nn(-c2ccccc2)c1-c1ccc(Cl)cc1)c1ccccc1 | 1.8 | > 50 |  | 2.6 |  |  |  |  |  | 
14 | O=C(/C(=N\Nc1cc(C(F)(F)F)cc(C(F)(F)F)c1)C(=O)C(F)(F)F)c1ccc(Cl)cc1 | 80 | > 50 | 112 | 88.4 | 33 | 59 |  |  |  | 
15 | CN1CCC(=O)/C(=C/c2c(C(F)(F)F)nn(-c3ccccc3)c2-c2ccc(Cl)cc2)C1 | 6.7 | > 50 |  | 20.3 |  |  |  |  |  | 
16 | FC(F)(F)C1=NN=C(c2ccc(Cl)cc2)/C1=N/Nc1ccc(Br)cc1 | 26.3 | > 50 | 180 | 52.1 | 17.5 | 31.3 |  |  |  | 
17 | FC(F)(F)C1=NN=C(c2ccc(Cl)cc2)/C1=N/Nc1ccccc1Cl | 38.4 | > 50 |  | 15.1 |  |  |  |  |  | 
18 | CCN1CCC(=O)/C(=C/c2c(C(F)(F)F)nn(-c3ccccc3)c2-c2ccc(Cl)cc2)C1 | 80 | > 50 | 120 | 89.7 | 41 | 64 |  |  |  | 
19 | O=[N+]([O-])c1ccc(N/N=C2/C(c3ccc(Cl)cc3)=NN=C2C(F)(F)F)cc1 | 4 | > 50 |  | 7 |  |  |  |  |  | 
20 | FC(F)(F)C1=NN=C(c2ccc(Cl)cc2)/C1=N/Nc1cc(C(F)(F)F)cc(C(F)(F)F)c1 | 40.8 | > 50 |  | 28.8 | 3.4 | 17.3 |  |  |  | 
